HTRA1 inhibitor – blocks human HTRA1 serine peptidase. Q92743. hit rate 0.5% among 340,000. recombinant HTRA1, FP-rhodamine activity-based probe, fluorescence polarization. inhibition, % at 5.96 µM; in the data active = inhibition above about 36%;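 also: 0% = enzyme with DMSO and 100% = wells lacking enzyme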
DAGLB inhibitor – blocks human DAGLB lipase activity; Q8NCG7; HEK293T DAGLB membrane lysate, EnzChek fluorogenic substrate; inhibition, % at 5.17 µM; hit rate 0.059% among 340,000; AID 504411; in the data active = inhibition above about 34%;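 also: 0% = enzyme with vehicle and 100% = wells lacking enzyme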
Target sequence (Q8NCG7 whole entry, looked up): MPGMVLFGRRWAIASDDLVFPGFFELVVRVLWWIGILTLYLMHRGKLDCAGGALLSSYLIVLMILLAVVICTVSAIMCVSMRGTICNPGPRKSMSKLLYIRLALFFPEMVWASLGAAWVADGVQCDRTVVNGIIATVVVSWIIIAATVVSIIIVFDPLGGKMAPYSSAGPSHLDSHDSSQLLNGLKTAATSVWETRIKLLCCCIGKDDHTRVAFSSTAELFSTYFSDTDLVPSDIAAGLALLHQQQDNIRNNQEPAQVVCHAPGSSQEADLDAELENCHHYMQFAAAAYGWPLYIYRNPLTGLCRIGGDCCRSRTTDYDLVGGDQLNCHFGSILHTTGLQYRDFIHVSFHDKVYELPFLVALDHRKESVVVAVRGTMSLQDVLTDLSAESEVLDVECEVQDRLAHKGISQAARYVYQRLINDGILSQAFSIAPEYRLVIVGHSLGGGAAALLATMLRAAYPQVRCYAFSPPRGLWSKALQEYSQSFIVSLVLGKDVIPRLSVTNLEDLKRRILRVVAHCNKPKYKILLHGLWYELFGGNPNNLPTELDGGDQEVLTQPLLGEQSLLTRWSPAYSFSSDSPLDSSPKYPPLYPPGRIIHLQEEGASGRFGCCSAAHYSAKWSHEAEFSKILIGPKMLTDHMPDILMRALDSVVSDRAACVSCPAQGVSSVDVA
mABHD4 FP – ABHD4 (mouse) inhibition, primary FP screen. hit rate 0.54% among 370,000. inhibition, % at 8.92 µM. purified mABHD4, FP-Rh probe fluorescence polarization. AID 720543;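 active = inhibition exceeding the mean over every tested compound plus 3 SD, cut at about 30% in these data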;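 also: 0% = plate median of compound wells and 100% = S159A mutant with DMSO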
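Material: mouse ABHD4 enzyme, wild type; Benchmarks: S159A mutant high control, sample median low control; Buffer or medium: HEPES pH 7.0, NaCl, Pluronic buffer; Signal: fluorescence polarization; Read-out: percent inhibition of probe binding, normalized to plate controls; Timing: pre-incubation 45 min, probe exposure 60 min, at 25 °C; Dosing: 8.92 µM, single dose.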
PRMT1 inh – inhibitors of human PRMT1; Q99873; recombinant PRMT1, activity-based probe fluorescence polarization; inhibition, % at 2.79 µM; hit rate 1.3% among 370,000; AID 652257;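 active = inhibition above about 21% made by adding two undisclosed values, limit read from the data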
rCAG RNA binder – r(CAG) repeat RNA binding. TO-PRO-1 dye displacement fluorescence. inhibition, % at 3 µM. hit rate 1.3% among 370,000. AID 651821;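 active = inhibition above the plate cutoff, the mean of all test compounds on that plate plus 3 SD, cut at about 35% in these data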;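 also: 0% = DMSO alone and 100% = 100 µM mitoxantrone as full dye displacement; higher means more dye released from RNA so lower well fluorescence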
LEDGF integ inh – blocks HIV-1 LEDGF/p75-dependent DNA integration; TR-FRET IN-LEDGF/p75 DNA integration, Eu/Cy5; inhibition, % at 3.7 µM; hit rate 0.64% among 370,000;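 active = inhibition above the screen-wide mean plus 3 SD, cut at about 13% in these data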;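 also: signal is the Cy5 over europium emission ratio at 671 and 618 nm; 0% = plate median of compound wells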
HTRA1 conf – HTRA1 (human) inhibition, confirmation | shares compounds with HTRA1 inhibitor | recombinant HTRA1, FP-rhodamine activity-based probe, fluorescence polarization | inhibition, % at 5.96 µM | hit rate 66% among 1,600 | AID 540248;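 active = mean inhibition over three repeats above a set limit taken from the earlier primary screen, cut at about 37% in these data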;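 also: 0% = HTRA1 with DMSO and 100% = wells lacking HTRA1; inhibitors block probe binding so polarization drops and inhibition rises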
rCAG bind conf – r(CAG) RNA repeat binding, confirmation. hit rate 70% among 4,300. AID 652065. inhibition, % at 3 µM. shares compounds with rCAG RNA binder. TO-PRO-1 dye displacement fluorescence;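 active = inhibition above a per-plate cutoff, the mean inhibition of sample wells plus 3 SD, cut at about 35% in these data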;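 also: loss of TO-PRO-1 fluorescence as compound displaces dye from 1x1 AA loop RNA; 0% = DMSO only wells and 100% = 100 µM mitoxantrone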
dCAG dye counter – counter-screen for rCAG RNA binders: DNA CAG dye complex inhibitors | d(CAG) DNA oligo TO-PRO-1 dye displacement, fluorescence | hit rate 94% among 4,300 | shares compounds with rCAG RNA binder | AID 652068 | inhibition, % at 3 µM;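 active = inhibition above its plate's cutoff, the mean test-well inhibition plus 3 SD, cut at about 4.8% in these data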;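 also: 0% = DNA dye mix with DMSO and 100% = 100 µM mitoxantrone; hits displace the dye from DNA and so lower well fluorescence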
PRMT1 confirm – confirmation of human PRMT1 inhibitors | shares compounds with PRMT1 inh | recombinant His-PRMT1, activity-based probe fluorescence polarization | inhibition, % at 2.79 µM | hit rate 42% among 3,300 | AID 687036;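 active = mean inhibition across replicates above the hit cutoff derived for the earlier primary screen, cut at about 22% in these data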
mABHD4 conf – confirmation of mouse ABHD4 inhibitors; shares compounds with mABHD4 FP; purified mABHD4, FP-Rh probe fluorescence polarization; inhibition, % at 8.92 µM; hit rate 55% among 1,800; AID 720658;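 active = mean inhibition across replicates above the hit cutoff set in the primary screen, cut at about 30% in these data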;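 also: 0% = wild-type ABHD4 with DMSO and 100% = catalytically dead S159A mutant with DMSO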
* hit, by the source's call; i = inactive; · = no result shown. This is a sample that favours compounds with a hit; in the whole collection about 3.2% have one here.

SMILES	HTRA1 inhibitor	DAGLB inhibitor	mABHD4 FP	PRMT1 inh	rCAG RNA binder	LEDGF integ inh	HTRA1 conf	others
Cc1ccc(N(CC(=O)Nc2c(C)n(C)n(-c3ccccc3)c2=O)S(C)(=O)=O)cc1C	5	3	6	0	-6	-4	·
O=c1oc2ccccc2c2oc3cc(O)c(O)cc3c12	82*	10	55*	5	41*	5	77*	rCAG bind conf=53*;dCAG dye counter=28*
Oc1ccc(NCc2ccc(OCc3ccccc3)cc2)cc1	47*	1	53*	34*	-32	7	6	PRMT1 confirm=11;mABHD4 conf=19
Cc1occc1C(=O)Nc1sc2c(c1C(N)=O)CCCCC2	-4	4	-3	6	8	1	·
C/C(=N\NC(=O)c1cc2ccccc2cc1O)c1ccc(C)o1	47*	-4	28	-1	43*	3	23	rCAG bind conf=12;dCAG dye counter=6.5*
N#CC1=C2N=C(N)c3ccccc3N2C2=C(C(=O)CCC2)C1c1ccc(F)cc1 (stereo unspecified)	-5	0	8	7	3	-3	·
COc1ccc(Cc2nnc(SCC(=O)Nc3ccccc3)[nH]c2=O)cc1	-6	4	3	5	13	-1	·
Cc1ccc2nc(-c3ccccc3O)c(Nc3ccc4c(c3)OCCO4)n2c1	3	-2	-7	2	4	4	·
COc1ccc(NC(=O)CC2SC(=Nc3ccccc3)NC2=O)cc1 (stereo unspecified)	-5	5	4	2	-4	-1	·
Nc1ccc(N(c2ccccc2)c2ccc(N)cc2)cc1	65*	17	39*	2	8	4	54*	mABHD4 conf=48*
C=CCOc1c(Cl)cc(CNc2ccc(N(C)C)cc2)cc1OC	48*	8	40*	19	12	12	7	mABHD4 conf=45*
CCOC(=O)c1ccc2c(c1)C1C=CCC1C(C(=O)OCC)N2 (stereo unspecified)	44*	9	35*	23*	47*	0	54*	rCAG bind conf=35*;dCAG dye counter=17*;mABHD4 conf=45*
COc1cc(C(C[N+](=O)[O-])c2c(C)cc3ccccn23)ccc1O (stereo unspecified)	40*	3	30*	8	14	-2	40*	mABHD4 conf=13
CCOc1ccc2noc3c2c1C(=O)c1ccccc1-3	49*	-156	58*	150*	i	12	31	mABHD4 conf=19
O=C(O)CCCNc1cc(N2CCN(C(=O)c3ccco3)CC2)c2noc3c2c1C(=O)c1ccccc1-3	52*	3	66*	19	27	4	47*	mABHD4 conf=43*
C=CCn1c(SCC(=O)c2ccc(O)c(O)c2)nnc1-c1cccc(C)c1	70*	27	41*	7	16	-2	78*	mABHD4 conf=30*
COc1ccc(C2=NO[C@@H]3C(=O)N(Cc4ccccc4)C(=O)[C@H]23)c(OC)c1	·	·	6	-1	0	0	·
OC(c1ccccc1)c1nc(-c2cc3ccccc3o2)cs1 (stereo unspecified)	·	·	-24	5	0	2	·
CC(C)[C@H](NC(=O)c1ccccc1)C(=O)OCC(=O)Nc1ccc(S(=O)(=O)N2CCOCC2)cc1	24	1	-1	-2	2	3	·
O=C(Nn1c(O)c(C=C2N=c3ccccc3=N2)sc1=S)c1cccc(Cl)c1	-12	7	-2	39*	73*	-3	·	rCAG bind conf=43*;dCAG dye counter=15*;PRMT1 confirm=9
COc1ccc2c3c(cccc13)C(=O)CC2	141*	-147	87*	145*	i	0	3	PRMT1 confirm=81*;mABHD4 conf=5
Cc1cc(C(=O)OCC(=O)Nc2cc(C(F)(F)F)ccc2N2CCOCC2)c(C)o1	-17	-6	-4	-2	-8	2	·
Cn1c(=O)c(NCCO)c2c3c(cccc31)C(=O)c1ccccc1-2	60*	-166	93*	184*	i	2	72*	PRMT1 confirm=184*;mABHD4 conf=85*
Cc1cc(NCCCN2CCOCC2)n2ncc(-c3ccccc3)c2n1	1	0	7	-2	-6	-1	·
CN1C2CCC1/C(=C\c1ccc(F)cc1)C(=O)/C2=C/c1ccc(F)cc1	-8	-4	-6	-1	-1	2	·
SMILES	HTRA1 inhibitor	DAGLB inhibitor	mABHD4 FP	PRMT1 inh	rCAG RNA binder	LEDGF integ inh	HTRA1 conf	others
COc1cccc(/C=N/NC(=O)c2c(C)nc3ccc(Cl)cn23)c1O	62*	6	35*	7	18	-9	65*	mABHD4 conf=55*
CCN1CCN(C(=O)Nc2ccc(OC)cc2OC)CC1	1	-2	1	-2	2	-2	·
CC(C)(C)c1ccc(O)c(O)c1	38*	1	25	26*	4	-2	60*	PRMT1 confirm=17
COc1ccc(CCNCc2csc3nc4ccccc4n23)cc1OC	-2	-1	-2	1	-4	-1	·
Clc1cccc(Cl)c1C1Nc2cccc3cccc(c23)N1	70*	8	72*	31*	20	7	26	mABHD4 conf=48*
COc1cccc(-c2cnc(C(O)c3ccc(C)cc3)[nH]2)c1 (stereo unspecified)	·	·	-9	-1	3	3	·
CCCCCCCCN1C(=O)[C@H](CC(=O)NCc2ccc(OC)c(OC)c2)C[C@@]2(C(=O)OCC)CCC=C12	·	·	4	-2	3	-1	·
CCn1c(C)cc(/C=C2/NC(=O)N(Cc3ccccc3F)C2=O)c1C	-3	4	10	4	15	-1	·
CCOC(=O)c1c(C)oc2c(CC(=O)c3ccccc3)c(Cl)c(O)c(O)c12	46*	5	26	27*	9	-8	4	PRMT1 confirm=4
Cc1ccc(CSc2nnc(-c3ccccn3)n2N)cc1	·	·	5	2	-6	-1	·
